Results published in ChEMBL document CHEMBL3525963, “Tissue distribution and elimination of [14C]apixaban in rats” (Drug Metab Dispos, 2011).

Experiments:
Design in all cases: dose 5 mg/kg, dosed compound name [14C]-apixaban, route oral
Details in all cases: in vivo
[1] = test system: Harderian gland; assay: Biodistribution in male Sprague-Dawley rat harderian gland at 5 mg/kg, po administered as single dose measured after 0.5 hrs; type: ADME, organism-based
Method in brief: (§1)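 [¹⁴C]Apixaban given by oral gavage at 5 mg/kg (100 μCi/kg) in 0.5% Tween 80 in Labrafil (1.0 mg/mL dosing solution) to rats fasted overnight through 4 h post-dose. One rat per time point; carcass frozen in hexane/dry ice. Quantitative whole-body autoradiography used 40 µm sagittal sections and a phosphor imaging plate calibrated with [¹⁴C]glucose standards (0.001–6.5 μCi/g). Read-out in µg eq apixaban/g; LLOQ 0.037 μg eq/g.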

[2] = test system: Muscle tissue; assay: Biodistribution in male Sprague-Dawley rat muscle at 5 mg/kg, po administered as single dose measured after 72 hrs; type: ADME, organism-based
Method in brief: (§2)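 Fasted male SD rats (225-252 g) each received one oral gavage dose of [14C]apixaban, 5 mg/kg (100 μCi/kg), in 0.5% Tween 80/Labrafil vehicle. One rat was killed per time point, from 0.5 to 168 h. Frozen carcasses were cut into 40 µm sagittal whole-body sections and read by QWBA phosphor imaging against [14C]glucose calibrants. Results are in µg apixaban eq/g; BLQ <0.037 µg eq/g.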

[3] = test system: Rattus norvegicus; assay: Biodistribution in male Sprague-Dawley rat pituitary gland at 5 mg/kg, po administered as single dose measured after 72 hrs; type: ADME, organism-based; method in brief: as §2
[4] = test system: Rattus norvegicus; assay: Biodistribution in male Sprague-Dawley rat kidney cortex at 5 mg/kg, po administered as single dose measured after 8 hrs; type: ADME, organism-based
[5] = test system: Rattus norvegicus; assay: Biodistribution in female Sprague-Dawley rat kidney cortex at 5 mg/kg, po administered as single dose measured after 24 hrs; type: ADME, organism-based
Method in brief: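 Quantitative whole-body autoradiography was run after a single 5 mg/kg (100 μCi/kg) oral gavage to fasted female or pregnant SD rats, one rat per time point. Carcasses were frozen in hexane/dry ice, and 40 µm sagittal sections were dried at −20°C for at least 48 h. Sections were exposed to a phosphor plate alongside [14C]glucose standards (0.001–6.5 µCi/g). Results are µg eq/g, with LLOQ 0.037 µg eq/g.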

[6] = test system: Rattus norvegicus; assay: Biodistribution in female Sprague-Dawley rat bone marrow at 5 mg/kg, po administered as single dose measured after 8 hrs; type: ADME, organism-based
Method in brief: (§3)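 [14C]apixaban (20 μCi/mL in dosing solution) in 0.5% Tween 80 in Labrafil given by oral gavage to fasted female rats, 206-213 g, at 100 μCi/kg. One rat per time point was euthanized and snap-frozen. Sagittal 40 µm whole-body sections were read by QWBA phosphor imaging against [14C]glucose standards. Results are in µg eq apixaban/g, with LLOQ 0.037 μg eq/g.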

[7] = test system: Rattus norvegicus; assay: Biodistribution in female Sprague-Dawley rat pituitary gland at 5 mg/kg, po administered as single dose measured after 0.5 hrs; type: ADME, organism-based; method in brief: as §3
[8] = test system: Pancreas; assay: Biodistribution in female Sprague-Dawley rat pancreas at 5 mg/kg, po administered as single dose measured after 0.5 hrs; type: ADME, organism-based; method in brief: as §1
[9] = test system: Blood; assay: Biodistribution in male Sprague-Dawley rat blood at 5 mg/kg, po administered as single dose measured after 72 hrs; type: ADME, organism-based; method in brief: as §2
[10] = test system: Harderian gland; assay: Biodistribution in male Sprague-Dawley rat harderian gland at 5 mg/kg, po administered as single dose measured after 72 hrs; type: ADME, organism-based; method in brief: as §2
[11] = test system: Lung; assay: Biodistribution in male Sprague-Dawley rat lung at 5 mg/kg, po administered as single dose measured after 72 hrs; type: ADME, organism-based; method in brief: as §2
[12] = test system: Rattus norvegicus; assay: Biodistribution in male Sprague-Dawley rat brown fat at 5 mg/kg, po administered as single dose measured after 1 hr; type: ADME, organism-based, Brown adipose tissue
Method in brief: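 Fasted male rats, 225-252 g, received [14C]apixaban by single oral gavage at 100 μCi/kg in 0.5% Tween 80/Labrafil. One rat was killed per time point and the carcass frozen. Tissue radioactivity was quantified by QWBA (40 µm sagittal sections, phosphor plate, [14C]glucose calibration) as µg eq apixaban/g, with LLOQ 0.037 μg eq/g.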

[13] = test system: Harderian gland; assay: Biodistribution in male Sprague-Dawley rat harderian gland at 5 mg/kg, po administered as single dose measured after 1 hr; type: ADME, organism-based; method in brief: as §1
[14] = test system: Heart; assay: Biodistribution in male Sprague-Dawley rat heart at 5 mg/kg, po administered as single dose measured after 1 hr; type: ADME, organism-based; method in brief: as §1
[15] = test system: Blood; assay: Biodistribution in female Sprague-Dawley rat blood at 5 mg/kg, po administered as single dose measured after 0.5 hrs; type: ADME, organism-based; method in brief: as §1
[16] = test system: Blood; assay: Biodistribution in pregnant Sprague-Dawley rat blood at 5 mg/kg, po administered as single dose measured after 48 hrs; type: ADME, organism-based
Method in brief: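 Fasted pregnant SD rats (n=6, 270-319 g) each received one oral gavage dose of [14C]apixaban, 5 mg/kg (100 μCi/kg), in 0.5% Tween 80/Labrafil. One rat was killed at each of 0.5, 1, 4, 8, 24 and 48 h. Carcasses were frozen in hexane/dry ice, cut into 40 µm sagittal sections, exposed to phosphor plates and quantified against [14C]glucose standards as µg eq/g. LLOQ was 0.037 µg eq/g.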

[17] = test system: Muscle tissue; assay: Biodistribution in pregnant Sprague-Dawley rat muscle at 5 mg/kg, po administered as single dose measured after 48 hrs; type: ADME, organism-based
Method in brief: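 Pregnant SD rats (270-319 g) were fasted overnight and given one oral gavage of 5 mg/kg (100 μCi/kg) in 0.5% Tween 80 in Labrafil. One rat was euthanized per time point (0.5, 1, 4, 8, 24, 48 h) and the carcass frozen. 40 µm sagittal sections were phosphor-imaged against [14C]glucose standards and results reported as µg eq/g; LLOQ 0.037 µg eq/g.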

[18] = test system: Rattus norvegicus; assay: Biodistribution in pregnant Sprague-Dawley rat kidney cortex at 5 mg/kg, po administered as single dose measured after 4 hrs; type: ADME, organism-based
[19] = test system: Rattus norvegicus; assay: Biodistribution in female Sprague-Dawley rat bone marrow at 5 mg/kg, po administered as single dose measured after 1 hr; type: ADME, organism-based; method in brief: as §3
[20] = test system: Blood; assay: AUC (0 to t) in pregnant Sprague-Dawley rat blood at 5 mg/kg, po administered as single dose; type: ADME, organism-based
[21] = test system: Plasma; assay: AUC (0 to t) in lactating Sprague-Dawley rat plasma at 5 mg/kg, po administered as single dose; type: ADME, organism-based
Method in brief: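 Fasted lactating SD rats received 5 mg/kg [14C]apixaban orally (formulation 5.0 mg/mL, 20 μCi/mL). Oxytocin was injected subcutaneously 15 min before collection, and 1 mL milk was taken under anesthesia by milking machine. Sampling was predose and at 0.5–24 h, 3 rats per time point. Plasma was obtained at 1300g for 10 min. Duplicate 50–100 µL aliquots were counted by LSC for 10 min. AUC was calculated in WinNonlin.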

[22] = test system: Harderian gland; assay: Biodistribution in pregnant Sprague-Dawley rat harderian gland at 5 mg/kg, po administered as single dose measured after 0.5 hrs; type: ADME, organism-based
[23] = test system: Pancreas; assay: Biodistribution in pregnant Sprague-Dawley rat pancreas at 5 mg/kg, po administered as single dose measured after 1 hr; type: ADME, organism-based
[24] = test system: Rattus norvegicus; assay: Biodistribution in fetal kidney of pregnant Sprague-Dawley rat at 5 mg/kg, po administered as single dose measured after 1 hr; type: ADME, organism-based
Method in brief: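 Pregnant rats, 270-319 g and fasted overnight, received [14C]apixaban by oral gavage at 100 μCi/kg in 0.5% Tween 80/Labrafil. One dam per time point was euthanized and frozen in hexane/dry ice. Fetal tissue radioactivity was measured by QWBA on 40 µm sagittal sections calibrated with [14C]glucose standards. Values are in µg eq/g, with LLOQ 0.037 μg eq/g.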

Radiolabel recovery [1]: 0.21 ugequiv/g
Radiolabel recovery [2]: Not detected assumed BLQ
Radiolabel recovery [3]: Not detected assumed BLQ
Radiolabel recovery [4]: 0.88 ugequiv/g
Radiolabel recovery [5]: Not detected assumed BLQ
Radiolabel recovery [6]: 0.15 ugequiv/g
Radiolabel recovery [7]: 0.43 ugequiv/g
Radiolabel recovery [8]: 0.43 ugequiv/g
Radiolabel recovery [10]: Not detected assumed BLQ
Radiolabel recovery [11]: Not detected assumed BLQ
Radiolabel recovery [12]: 0.94 ugequiv/g
Radiolabel recovery [13]: 0.69 ugequiv/g
Radiolabel recovery [14]: 0.7 ugequiv/g
Radiolabel recovery [15]: 0.4 ugequiv/g
Radiolabel recovery [16]: Not detected assumed BLQ
Radiolabel recovery [17]: Not detected assumed BLQ
Radiolabel recovery [18]: 1.93 ugequiv/g
Radiolabel recovery [19]: 0.41 ugequiv/g
AUCt [20]: 6980 ngequiv.hr/g
AUCt [21]: 3420 ngequiv.hr/g
Radiolabel recovery [22]: 1 ugequiv/g
Radiolabel recovery [23]: 0.75 ugequiv/g
Radiolabel recovery [24]: 0.2 ugequiv/g
Structure (SMILES): COc1ccc(-n2nc(C(N)=O)c3c2C(=O)N(c2ccc(N4CCCC[14C]4=O)cc2)CC3)cc1
Radiolabel recovery [9]: Not sampled as not visualised in autoradiograph
